Bioassay records (PubChem)
An excerpt weighted towards active compounds, which were near 1.9% of everything screened.
CHRM4 PAM – potentiates acetylcholine response at human M4 receptor; CHO-K1 hM4/Gqi5, Fluo-8 calcium fluorescence, ACh EC20; 0% = ACh EC20, 100% = maximal ACh; 360,000 compounds, 0.4% hits; AID 624126; activation, % at 3 µM;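 active = activation above its plate's cutoff, the mean activation of sample wells plus 3 SD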
CHRM4 agonist – CHRM4 agonism in calcium assay | P08173 | CHO-K1 hM4/Gqi5, Fluo-8 calcium fluorescence; vehicle 0%, full acetylcholine response 100% | activation, % at 3 µM | 360,000 compounds, 0.14% hits;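 active = activation above the run mean over all test wells plus 3 SD, cut at about 32% in these data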;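 also: peak over basal fluorescence ratio per well then scaled between controls; 0% = DMSO wells and 100% = acetylcholine at EC100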
M5 antag – antagonists of human muscarinic M5 receptor (CHRM5); P08912; CHO-hM5 cells, Fluo-8 calcium fluorescence, ACh EC80; inhibition, % at 3 µM; 360,000 compounds, 0.59% hits; AID 624040;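 active = inhibition above a per-plate cutoff, the mean of that plate's test compounds plus 3 SD, cut at about 27% in these data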;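 also: 0% = acetylcholine EC80 with DMSO and 100% = DMSO without agonist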
Target sequence (P08912 whole entry, looked up): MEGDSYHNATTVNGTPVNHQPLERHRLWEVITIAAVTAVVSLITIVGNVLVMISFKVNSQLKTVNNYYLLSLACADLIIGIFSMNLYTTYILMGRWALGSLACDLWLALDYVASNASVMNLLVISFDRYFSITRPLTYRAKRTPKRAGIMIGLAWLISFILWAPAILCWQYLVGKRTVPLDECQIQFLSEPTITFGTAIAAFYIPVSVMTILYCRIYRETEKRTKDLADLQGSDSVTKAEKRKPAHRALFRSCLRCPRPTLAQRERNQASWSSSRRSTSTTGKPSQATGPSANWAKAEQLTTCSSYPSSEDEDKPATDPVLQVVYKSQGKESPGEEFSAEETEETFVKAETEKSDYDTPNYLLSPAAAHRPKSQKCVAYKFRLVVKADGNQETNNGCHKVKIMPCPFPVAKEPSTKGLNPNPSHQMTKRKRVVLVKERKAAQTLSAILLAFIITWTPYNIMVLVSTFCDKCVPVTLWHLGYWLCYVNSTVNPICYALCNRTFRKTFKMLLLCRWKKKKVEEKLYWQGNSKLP
CHRM5 PAM – CHRM5 positive allosteric modulation; 360,000 compounds, 0.3% hits; activation, % at 3 µM; AID 624038; P08912; CHO-K1 hM5, Fluo-8 calcium, ACh EC20 PAM; 0% = ACh EC20, 100% = ACh EC100;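 active = activation above the run cutoff, the mean activation of all test compounds plus 3 SD, cut at about 18% in these data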
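System – CHO-K1 hM5 cells · Compound – 3 µM, single dose · Incubation – compound preincubation 140 s before EC20 acetylcholine addition · Technique – Fluo-8 calcium fluorescence · Measure – Max/basal fluorescence ratio as % of EC20–EC100 ACh window · Benchmarks – low control EC20 acetylcholine (0%), high control EC100 acetylcholine (100%) · Replication – singlicate, one well per test compound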
CHRM4 antagonist – antagonists of human muscarinic M4 receptor (CHRM4); P08173; CHO-hM4 cells, ACh EC80, Fluo-8 calcium fluorescence; inhibition, % at 3 µM; 360,000 compounds, 0.73% hits;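 active = inhibition above its plate's cutoff, the mean inhibition of sample wells plus 3 SD, cut at about 27% in these data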;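 also: 0% = acetylcholine EC80 with DMSO and 100% = DMSO without agonist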
CHRM5 agonist – CHRM5 agonism in calcium assay | P08912 | CHO-K1 hM5 cells, Fluo-8 calcium fluorescence; 0% DMSO wells, 100% maximal acetylcholine response | 360,000 compounds, 0.19% hits | activation, % at 3 µM;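 active = activation above the run's mean over test compounds plus 3 SD, cut at about 23% in these data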;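 also: signal is peak over basal fluorescence ratio across the kinetic read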
An asterisk follows results filed as active.

SMILES	CHRM4 PAM	CHRM4 agonist	M5 antag	CHRM5 PAM	CHRM4 antagonist	CHRM5 agonist
COc1cc2ccccc2nn1	-23	0	9	-6	-4	0
CCCS(=O)(=O)NC(=O)C1(C)CCN(C(=O)c2ccc(OC)cc2)C1 (stereo unspecified)	1	3	-5	0	-13	2
O=C(OCc1ccccc1)N(CCCCN(CCCNCc1ccccc1)C(=O)OCc1ccccc1)CCCNCc1ccccc1	-11	26	21	-14	65*	-10
Cc1nn2c(SCC(=O)c3cccs3)cc(C(C)(C)C)nc2c1-c1ccccc1	7	1	6	2	-3	0
CCc1ccc(CNC(=O)C2CCCN(S(=O)(=O)N(CC)c3ccccc3)C2)cc1 (stereo unspecified)	-8	12	3	-4	-6	-2
CCn1cc(C(=O)N(C)c2cc(C)ccc2OC)c2cc(OC)c(OC)cc2c1=O	2	3	6	0	-10	-2
COc1cc(OC)c(OC)cc1CN1CCN(Cc2ccc(C(F)(F)F)cc2)CC1	4	1	-7	22*	-9	0
c1ccc(-c2nc3ccccc3[nH]2)cc1	-1	1	-7	1	-4	1
OCCN(CC#CC(O)(c1ccccc1)c1ccccc1)CCO	4	1	7	-3	-9	-19
COc1cccc(N2CCN(C(=O)CC(C)(C)CC3=NS(=O)(=O)c4ccccc4N3)CC2)c1	-15	26	27*	-18	1	2
CNC(=O)c1cc(C(=O)c2ccc(C(F)(F)F)cc2)c[nH]1	-16	4	5	-6	43*	2
COc1ccc(N=C2C(=O)Nc3ccccc32)cc1	-1	0	3	0	4	2
CN(C)CC(=O)N1c2ccccc2Sc2ccc(Cl)cc21	-20	1	95*	-19	68*	-10
CCOc1ccc2c(c1)N(C(=O)CN1C(=O)CCC1=O)C(C)(C)C=C2C	10	-2	-5	3	-5	-7
CC1CCN(CCCCOc2ccc(Cl)cc2)CC1	-16	2	8	-9	24	-6
O=[N+]([O-])c1cc(S(=O)(=O)NCCN2CCOCC2)ccc1Sc1nnnn1-c1ccccc1	-16	3	-1	-8	49*	-5
CCn1c(NCc2ccc(N(C)C)cc2)nc2ccccc21	8	2	-3	18*	-3	-7
Cc1ccc(Nc2ccc(NCc3ccccc3)nn2)cc1C	-13	12	-4	-10	3	-2
Cc1c(Br)c([N+](=O)[O-])nn1C(C)C(=O)NCc1cccnc1 (stereo unspecified)	7	0	2	0	-8	-1
O=C(Nc1ccc([N+](=O)[O-])cc1)Nc1nc(-c2ccc(Cl)s2)cs1	-10	12	31*	-15	26	7
CS(=O)(=O)N(Cc1ccc(C(=O)NN=C2CCCCCC2)cc1)c1ccccc1	9	0	13	25*	-2	2
O=C(Oc1ccc(N2C(=O)C3C4CCC(C4)C3C2=O)cc1)c1ccco1 (stereo unspecified)	1	2	13	-4	1	-4
Cc1nc2ccccc2cc1OCc1ccc(Cl)cc1	-14	5	30*	-14	19	6
CC(=O)N1CCN(C(=O)COc2ccc(N(C)S(=O)(=O)c3cccs3)cc2)CC1	18	2	-1	20*	-22	-1
Cc1cc(C(=O)NNC(=O)c2ccccc2[N+](=O)[O-])c(C)o1	-3	8	12	-19	3	2
SMILES	CHRM4 PAM	CHRM4 agonist	M5 antag	CHRM5 PAM	CHRM4 antagonist	CHRM5 agonist
c1ccc(Nc2ncnc3sc4c(c23)CCC4)cc1	20	-3	-15	5	0	0
CN1CCCC(CN2c3ccccc3Sc3ccccc32)C1 (stereo unspecified)	-18	10	99*	-19	86*	1
C[C@H]1CN([C@@H](C)CO)S(=O)(=O)c2ccc(Br)cc2O[C@@H]1CN(C)C(=O)Cc1ccccc1	-1	3	5	-2	0	1
CCCCCC#CCN1CCN(C23CC4CC(CC(C4)C2)C3)CC1	-14	1	10	-16	30*	-10
CCC(=O)Nn1cnc2c(c1=O)C1(CCCCC1)Cc1ccccc1-2	8	3	-7	18*	1	-2
COc1ccc2c(c1OC)C(=O)N1C2SC[C@H]1C(=O)NC1CCCCC1 (stereo partly specified)	2	0	5	-18	-19	38*
CC(=O)Nc1ccc(NC(=O)Nc2cccc(Cl)c2)cc1	-2	3	4	-5	-3	3
Cc1cccc(NC(=O)CCc2ccccc2)c1C	3	0	-18	26*	-15	0
CCN(C(=O)CC(C)C)c1nnc(Cn2nnc3ccccc32)s1	-7	9	2	-12	-3	5
O=C(NNC(=O)c1cccs1)c1ccc(Br)cc1	-3	1	10	0	4	0
CC(=O)c1c(C)nc2ccc([N+](=O)[O-])cc2c1-c1ccccc1	14*	2	-2	6	-27	-8
O=C(CSc1nc(O)cc(=O)n1-c1ccccc1)Nc1ccc2c3c(cccc13)CC2	20*	1	-4	8	-12	0
COc1ccc(CC(=O)Nc2cccc(S(=O)(=O)N3CCCCCC3)c2)cc1OC	-11	14	32*	-19	11	9
O=C(Nc1nc2ccccc2n1CCN1CCOCC1)c1ccc(COc2ccccc2Br)o1	-8	8	18	-13	43*	-4
CN(C(=O)CSc1nccc(=O)[nH]1)C1CCCCC1	22*	1	-7	17	-17	-1
CC(c1nc2ccccc2[nH]1)n1c(=O)c(-c2ccco2)nc2ccccc21 (stereo unspecified)	2	-2	-5	11	6	3
O=C(C[n+]1cc(-c2ccc(Cl)c(Cl)c2)n2c1CCC2)N1c2ccccc2Sc2ccccc21	-17	0	100*	-19	98*	-8
CCn1c(COc2ccc3ccccc3c2C)nnc1SCC(=O)Nc1cccc(C(=O)O)c1	25*	0	2	8	-9	-1
